Sampled rows, rich in hits. Any-hit rate of the full collection: about 2.9%.
GSIS activator = GLuc luminescence reporter in INS-1E cells, primary screen for activators of glucose-dependent secretion of insulin; hit rate 0.61% among 370,000; INS-1E GLuc reporter insulin secretion, 2-3 h; activation, % at 16.6 µM;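 active means lowest replicate activation of at least 40%, so every replicate reaches that level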;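 further: 0% = median of neutral control wells and 100% = median of IBMX positive control wells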
dFosB act-1 = mouse delta FosB homodimer activation; AID 493131; hit rate 0.99% among 340,000; purified delta FosB, TAMRA-CDK5 oligo fluorescence polarization; percent of positive-control signal above neutral wells; P13346; activation, % at 25 µM;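 active means mean activation above about 17%, with every replicate also reaching it, limit read from the data, passing the limit was not always enough; inconclusive means only one of the two conditions met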
Target sequence (P13346 whole entry, looked up): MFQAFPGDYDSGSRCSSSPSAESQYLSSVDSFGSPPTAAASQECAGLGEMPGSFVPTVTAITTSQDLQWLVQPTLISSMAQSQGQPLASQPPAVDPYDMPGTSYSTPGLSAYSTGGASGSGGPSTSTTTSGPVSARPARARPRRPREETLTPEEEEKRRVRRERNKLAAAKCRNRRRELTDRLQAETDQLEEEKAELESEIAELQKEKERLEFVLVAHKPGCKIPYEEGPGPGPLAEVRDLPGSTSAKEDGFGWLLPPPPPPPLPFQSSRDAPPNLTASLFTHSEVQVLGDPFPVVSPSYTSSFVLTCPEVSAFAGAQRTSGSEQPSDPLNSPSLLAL
PAX8 inh HTS = inhibitors of PAX8 transcriptional activity in RMG-I cells. AID 652154. hit rate 1.2% among 360,000. RMG-I TPO-luciferase reporter, SteadyGlo, 24 h. inhibition, % at 12.6 µM;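 active means mean replicate inhibition at least 60% with every replicate also reaching 60%; inconclusive means only one of the two criteria is met; inactive means mean below 60% and not all replicates reaching 60%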;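 further: luciferase light reporting Pax8 driven TPO promoter activity; plate controls were median of neutral control wells for no effect and mitoxantrone controls for full effect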
Env fusion inh = blocks HIV Env-driven cell-cell fusion. HeLa-JRFL Env/CEM21 cell fusion, luciferase. hit rate 1.1% among 360,000. inhibition, % at 12.3 µM;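 active means mean replicate inhibition score of at least 50 and every replicate individually at or above 50; inconclusive means only one of the two criteria met; inactive means mean below 50 and not all replicates reaching 50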;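 further: 0% = plate neutral controls and 100% = maraviroc near 300 nM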
CDK5 p35 inh = inhibitors of human CDK5/p35 kinase | Q00535+Q15078 | Recombinant CDK5/p35, ADP-Glo luminescence, 60 min | inhibition, % at 10 µM | hit rate 0.01% among 330,000 | AID 488839;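 active means highest replicate inhibition of at least 50% and at least 75% of replicates reaching 50%; inconclusive means only one of the two criteria met; inactive means both criteria failed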;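 further: plate controls were DMSO neutral control for no effect and GW8510 at 10 µM for full effect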
Cneo AK release = Cryptococcus neoformans lysis via adenylate kinase release | C. neoformans lysis, adenylate kinase release luminescence, 4 h; normalised: neutral wells 0, clomiphene wells 100 | lysis activity, % at 15 µM | hit rate 0.2% among 360,000 | AID 651654;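 active means mean lysis activity across replicates of at least 80%, whatever share of replicates individually reach that level; inactive means mean lysis activity below 80%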
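Material – Cryptococcus neoformans yeast cells · Quantity – 5 × 10^6 yeast cells/mL · Buffer or medium – YPD medium · Compound – single dose · Timing – 4 h static compound exposure, 37 °C, read 1 h post-reagent · Signal – adenylate kinase release luminescence · Read-out basis – lysis from increased AK signal · Benchmarks – Clomiphene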
dFosB act-2 = delta FosB (mouse) homodimer activation; shares compounds with dFosB act-1; purified delta FosB, TAMRA-CDK5 oligo fluorescence polarization; normalised: neutral wells 0, positive control 100; activation, % at 24.9 µM; 2,400 tested, under 10 active;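 active means highest replicate activation at or above 34% and every replicate reaching that threshold; inconclusive means meets only one of the two criteria; inactive means meets neither criterion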;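 further: higher polarization means more probe DNA bound by delta FosB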
The depositor's hits bear a star; u = inconclusive; x = not tested or not shown; [ ] = dose if it differs, or a comment.

SMILES	GSIS activator	dFosB act-1	PAX8 inh HTS	Env fusion inh	CDK5 p35 inh	Cneo AK release	dFosB act-2
Cc1c(C(=O)Nc2ccc(S(N)(=O)=O)cc2)oc2ccc(Cl)cc12	-5	27*	-6	18	0	x	2
CCc1cccc(OCC2Cn3c(nc4c3c(=O)[nH]c(=O)n4C)O2)c1 (stereo not given)	-2	20*	15	9	1	3	3
CSc1nnc2ccc(-c3cccs3)nn12	29	-32	-25	-39	0	-2	x
Cc1ccc(C(=O)c2oc3ccccc3c2NC(=O)c2cc(-c3ccccc3O)n[nH]2)cc1	-3	31*	21	-24	-1	x	-5
CCOC(=O)c1sc(NC(=O)Nc2ccc(Cl)cc2)cc1C	x	24*	-25	74*	0	-8	0
Cc1ccc(S(=O)(=O)N2CCC(C(=O)Nc3ccc(S(=O)(=O)N4CCOCC4)cc3)CC2)cc1	-13	-6	24	29	-1	0	x
O=C(OCc1ccc2c(c1)OCO2)c1ccc(S(=O)(=O)N2CCCCC2)cc1	x	35*	x	x	-1	x	-5
CCOC(=O)Cn1c(=NC(=O)c2sc3ccccc3c2Cl)sc2cc(S(N)(=O)=O)ccc21	71*	92*	15	34	2	0	-4
Cc1cc(C)cc(NCc2cc(=O)oc3cc(-c4ccccc4)c(O)cc23)c1	-17	-6	14	-18	1	-2	x
O=C(CSc1n[nH]c(-c2ccc(S(=O)(=O)N3CCCCC3)cc2)n1)Nc1nccs1	x	64*	x	x	-1	x	5
Cc1cc(NC(=O)CSCC(=O)Nc2cc(C(F)(F)F)ccc2N2CCCCC2)no1	15	-5	5	x	-1	2	x
S=C(Nc1ccccc1)Nc1ccc2cn[nH]c2c1	-21	-6	-98	-13	7	x	x
Cc1sc2ncnc(N3CCC(C(=O)Nc4nc(-c5ccc(F)cc5)cs4)CC3)c2c1C	7	18*	6	-2	0	0	-1
O=C(C[C@@H]1CC[C@@H](NC(=O)CN2CCOCC2)[C@@H](CO)O1)NCc1cccc(F)c1	5	x	-5	8[16.7 µM]	x	-1	x
Cc1ccc(NC(=O)Cn2c(=O)n(CCCC(=O)NCc3ccco3)c(=O)c3ccccc32)cc1	25	32*	x	x	1	0	-3
Cc1noc(C)c1S(=O)(=O)Nc1cccc2c1O[C@H](CN(C)Cc1ccccc1)[C@H](C)CN([C@@H](C)CO)C2=O	9	x	-5	9[16.7 µM]	x	-4	x
Cc1ccc(S(=O)(=O)Nc2ccc3c(c2)CC(=O)N([C@@H](C)CO)C[C@@H](C)[C@H](CN(C)S(=O)(=O)c2ccc(Cl)cc2)O3)cc1	1	x	4	-11[16.7 µM]	x	-4	x
CCN(CC)CCN1C(=O)c2cccc3cc(N)cc(c23)C1=O	10	24*	-13	-99	1	-4	-4
C/C=C/c1ccc([C@H]2[C@H]3CN(S(=O)(=O)c4cccc(F)c4)CC(=O)N3[C@H]2CO)cc1	-2	x	x	x	x	x	x
C[C@H](CO)N1C[C@H](C)[C@H](CN(C)Cc2cccc(F)c2)OCc2ccccc2-c2c(n(C)c3ccccc23)C1=O	-11	x	-5	x	x	x	x
CCOC(=O)c1nn(-c2ccccc2)c(=O)cc1OCC(=O)Nc1cc(C)ccc1OC	30	23*	-1	x	1	-1	5
Cc1noc(C)c1S(=O)(=O)Nc1ccc2c(c1)C(=O)N([C@@H](C)CO)C[C@H](C)[C@H](CN(C)S(=O)(=O)c1cn(C)cn1)OCCCC[C@@H](C)O2	-7	x	-5	3[16.7 µM]	x	0	x
Cn1ncc2c(Nc3ccc(Br)cc3)nc(Nc3ccc(Br)cc3)nc21	525	53*	9	13	0	-1	4
COc1ccccc1CC(=O)Nc1ccccc1O	10	-3	x	-8	-3	13	x
CCOC(=O)c1c(C)nc2sc(C(=O)Nc3ccc(C(C)=O)cc3)c(N)c2c1-c1ccc(OC)cc1	x	19*	x	x	0	x	0
SMILES	GSIS activator	dFosB act-1	PAX8 inh HTS	Env fusion inh	CDK5 p35 inh	Cneo AK release	dFosB act-2
CCCNC(=O)C[C@H]1CC[C@@H]2[C@@H](COc3ccc(NC(=O)Nc4c(C)noc4C)cc3C(=O)N2C)O1	9	x	-20	x	x	-6	x
CN(c1ccccc1)c1nc(N)c([N+](=O)[O-])c(N2CCCC2)n1	-11	3	-86	-29	-2	0	x
Cc1cccc(Cn2c(=O)n(-c3ccc(CC(=O)NCc4ccco4)cc3)c(=O)c3sccc32)c1	0	49*	46	8	-2	0	-2
CNC(=O)C[C@H]1CC[C@@H]2[C@@H](COc3ccc(NC(=O)c4cccs4)cc3C(=O)N2C)O1	7	x	-7	22[16.7 µM]	x	1	x
COc1cccc(C(=O)Nc2nnc(-c3ccc(OC)cc3OC)s2)c1	9	39*	-3	-14	-2	12	7
CCC(=O)NC(=S)Nc1ccc2oc(-c3ccc(OC)cc3)nc2c1	4	40*	-19	-15	1	x	2
COc1cc2ccccc2cc1C(=O)N(CCN(C)C)c1nc2ccc(Br)cc2s1	-21	44*	6	9	-1	-3	5
COC(=O)c1sc2ncccc2c1OCc1c(Cl)cccc1Cl	x	35*	x	-47	0	-1	5
CN(C)S(=O)(=O)c1cccc(NC(=O)COc2ccc(C(=O)c3ccccc3)cc2)c1	-39	-3	4	36	-1	x	x
COc1ccc(C(=O)Nc2ccc(-c3nnn(CC(=O)NCc4ccco4)n3)cc2)cc1	-1	46*	-5	-7	-1	-1	3
C[C@H](CO)N1C[C@H](C)[C@H](CN(C)Cc2ccc(Cl)c(Cl)c2)Oc2ccc(NS(=O)(=O)c3cn(C)cn3)cc2CC1=O	-29	x	23	2[16.7 µM]	x	-11	x
O=C(N/N=C/c1ccsc1)c1cc(-c2ccncc2)nc2ccccc12	-6	-28	21	-27	2	x	x
Oc1ccc(C[C@H]2CNC(=S)N2C[C@H]2CCCN2C[C@H](Cc2ccccc2)N2C[C@H](Cc3ccc(O)cc3)N(CCc3ccccc3)C2=S)cc1	-14	x	27	-216	x	0	x
Cc1cc(C)n(CC(=O)NNC(=O)CCCOc2ccc(Cl)c(C)c2)n1	-1	21*	-8	9	0	1	-2
